Test results from ChEMBL document CHEMBL1124553, “Brain-specific chemical delivery systems for beta-lactam antibiotics. In vitro and in vivo studies of some dihydropyridine and dihydroisoquinoline derivatives of benzylpenicillin in rats” (J Med Chem, 1989).

What was measured:
[1] = Half-life for disappearance of compound from rabbit 10% brain homogenate; assay type: ADME, Oryctolagus cuniculus
Procedure, shortened: (§1)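 Freshly collected whole blood, or 10% w/v brain homogenate in pH 7.4 phosphate buffer (ionic strength 0.15), was prewarmed to 37 °C. Compound was spiked from an 8 mM DMSO stock to 40 µM final. Timed samples were quenched in 8% DMSO/acetonitrile, centrifuged, filtered and analyzed by reversed-phase C8 HPLC with UV detection. K came from linear regression of log peak height versus time, with t1/2 derived from it. Values are mean ± SE of three determinations in different animal samples.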

[2] = Half-life for disappearance of compound from rat 10% brain homogenate; assay type: ADME; procedure, shortened: as §1
Oryctolagus cuniculus [3] = organism: Oryctolagus cuniculus; test: Pseudo first-order rate constant (K) for disappearance of compound from rabbit 10% brain homogenate; assay type: ADME
Procedure, shortened: (§2)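 Freshly collected whole blood (rat trunk blood; rabbit) or 10% w/v brain homogenate made in pH 7.4 phosphate buffer (μ = 0.15), prewarmed to 37 °C. Compound added from 8 mM DMSO stock to a final 40 μM. Timed 0.3 mL samples were quenched in 8% DMSO/acetonitrile, centrifuged, filtered and analysed by reversed-phase C8 HPLC-UV. K came from linear regression of log peak height versus time; n=3 animal samples.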

Rattus norvegicus [4] = organism: Rattus norvegicus; test: Pseudo first-order rate constant (K) for disappearance of compound from rat 10% brain homogenate; assay type: ADME; procedure, shortened: as §2
Rattus norvegicus [5] = test: Concentration of compound in rat kidney after intravenous injection of 20 mg/kg benzyl-penicillin after 1 min; assay type: functional, organism-based; parameters: dose 20 mg/kg
Procedure, shortened: (§3)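 Male Sprague-Dawley rats (200-250 g), conscious, received 60 µmol/kg (equimolar to 20 mg/kg benzylpenicillin) by tail-vein injection. Benzylpenicillin K was given in water/ethanol/propylene glycol, and the delivery systems in ethanol:propylene glycol 7:3, at 20 mg/mL. Rats were decapitated at set times (4-6 per point), with trunk blood heparinized and brain, kidney, liver and lung frozen. Benzylpenicillin was measured by disk microbioassay (Bacillus subtilis ATCC 6633) after >5-volume sterile-water dilution or homogenization, against matrix calibration curves; assay limit 0.05 µg/mL.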

Rattus norvegicus [6] = test: Concentration of compound in rat kidney after intravenous injection of 20 mg/kg benzyl-penicillin after 20 min; assay type: functional, organism-based; parameters: dose 20 mg/kg; procedure, shortened: as §3
Rattus norvegicus [7] = test: Concentration of compound in rat kidney after intravenous injection of 20 mg/kg benzyl-penicillin after 3 min; assay type: functional, organism-based; parameters: dose 20 mg/kg; procedure, shortened: as §3
Rattus norvegicus [8] = test: Concentration of compound in rat kidney after intravenous injection of 20 mg/kg benzyl-penicillin after 40 min; assay type: functional, organism-based; parameters: dose 20 mg/kg; procedure, shortened: as §3
Rattus norvegicus [9] = test: Concentration of compound in rat kidney after intravenous injection of 20 mg/kg benzyl-penicillin after 5 min; assay type: functional, organism-based; parameters: dose 20 mg/kg; procedure, shortened: as §3
Rattus norvegicus [10] = test: Concentration of compound in rat kidney after intravenous injection of 20 mg/kg benzyl-penicillin after 60 min; assay type: functional, organism-based; parameters: dose 20 mg/kg; procedure, shortened: as §3
Rattus norvegicus [11] = test: Concentration of compound in rat kidney after intravenous injection of 20 mg/kg benzyl-penicillin after 10 min; assay type: functional, organism-based; parameters: dose 20 mg/kg; procedure, shortened: as §3
Rattus norvegicus [12] = test: Concentration of compound in rat liver after intravenous injection of 20 mg/kg benzyl-penicillin after 1 min; assay type: functional, organism-based; parameters: dose 20 mg/kg; procedure, shortened: as §3
Rattus norvegicus [13] = test: Concentration of compound in rat liver after intravenous injection of 20 mg/kg benzyl-penicillin after 10 min; assay type: functional, organism-based; parameters: dose 20 mg/kg; procedure, shortened: as §3
Rattus norvegicus [14] = test: Concentration of compound in rat liver after intravenous injection of 20 mg/kg benzyl-penicillin after 20 min; assay type: functional, organism-based; parameters: dose 20 mg/kg; procedure, shortened: as §3
Rattus norvegicus [15] = test: Concentration of compound in rat liver after intravenous injection of 20 mg/kg benzyl-penicillin after 3 min; assay type: functional, organism-based; parameters: dose 20 mg/kg; procedure, shortened: as §3
Rattus norvegicus [16] = test: Concentration of compound in rat liver after intravenous injection of 20 mg/kg benzyl-penicillin after 40 min; assay type: functional, organism-based; parameters: dose 20 mg/kg; procedure, shortened: as §3
Rattus norvegicus [17] = test: Concentration of compound in rat liver after intravenous injection of 20 mg/kg benzyl-penicillin after 5 min; assay type: functional, organism-based; parameters: dose 20 mg/kg; procedure, shortened: as §3
Rattus norvegicus [18] = test: Concentration of compound in rat blood after intravenous injection of 20 mg/kg benzyl-penicillin after 1 min; assay type: functional, organism-based; parameters: dose 20 mg/kg; procedure, shortened: as §3
Rattus norvegicus [19] = test: Concentration of compound in rat blood after intravenous injection of 20 mg/kg benzyl-penicillin after 10 min; assay type: functional, organism-based; parameters: dose 20 mg/kg; procedure, shortened: as §3
Rattus norvegicus [20] = test: Concentration of compound in rat blood after intravenous injection of 20 mg/kg benzyl-penicillin after 20 min; assay type: functional, organism-based; parameters: dose 20 mg/kg; procedure, shortened: as §3
Rattus norvegicus [21] = test: Concentration of compound in rat blood after intravenous injection of 20 mg/kg benzyl-penicillin after 3 min; assay type: functional, organism-based; parameters: dose 20 mg/kg; procedure, shortened: as §3
Rattus norvegicus [22] = test: Concentration of compound in rat blood after intravenous injection of 20 mg/kg benzyl-penicillin after 40 min; assay type: functional, organism-based; parameters: dose 20 mg/kg; procedure, shortened: as §3
Rattus norvegicus [23] = test: Concentration of compound in rat blood after intravenous injection of 20 mg/kg benzyl-penicillin after 5 min; assay type: functional, organism-based; parameters: dose 20 mg/kg; procedure, shortened: as §3
Rattus norvegicus [24] = test: Concentration of compound in rat blood after intravenous injection of 20 mg/kg benzyl-penicillin after 60 min; assay type: functional, organism-based; parameters: dose 20 mg/kg; procedure, shortened: as §3
Rattus norvegicus [25] = test: Concentration of compound in rat brain after intravenous injection of 20 mg/kg benzyl-penicillin after 1 min; assay type: functional, organism-based; parameters: dose 20 mg/kg; procedure, shortened: as §3
Rattus norvegicus [26] = test: Concentration of compound in rat brain after intravenous injection of 20 mg/kg benzyl-penicillin after 10 min; assay type: functional, organism-based; parameters: dose 20 mg/kg; procedure, shortened: as §3
Rattus norvegicus [27] = test: Concentration of compound in rat brain after intravenous injection of 20 mg/kg benzyl-penicillin after 3 min; assay type: functional, organism-based; parameters: dose 20 mg/kg; procedure, shortened: as §3
Rattus norvegicus [28] = test: Concentration of compound in rat brain after intravenous injection of 20 mg/kg benzyl-penicillin after 5 min; assay type: functional, organism-based; parameters: dose 20 mg/kg; procedure, shortened: as §3
Rattus norvegicus [29] = test: Concentration of compound in rat liver after intravenous injection of 20 mg/kg benzyl-penicillin after 60 min; assay type: functional, organism-based; parameters: dose 20 mg/kg; procedure, shortened: as §3
Rattus norvegicus [30] = test: Concentration of compound in rat lung after intravenous injection of 20 mg/kg benzyl-penicillin after 1 min; assay type: functional, organism-based; parameters: dose 20 mg/kg; procedure, shortened: as §3
Rattus norvegicus [31] = test: Concentration of compound in rat lung after intravenous injection of 20 mg/kg benzyl-penicillin after 10 min; assay type: functional, organism-based; parameters: dose 20 mg/kg; procedure, shortened: as §3
Rattus norvegicus [32] = test: Concentration of compound in rat lung after intravenous injection of 20 mg/kg benzyl-penicillin after 20 min; assay type: functional, organism-based; parameters: dose 20 mg/kg; procedure, shortened: as §3
Rattus norvegicus [33] = test: Concentration of compound in rat lung after intravenous injection of 20 mg/kg benzyl-penicillin after 3 min; assay type: functional, organism-based; parameters: dose 20 mg/kg; procedure, shortened: as §3
Rattus norvegicus [34] = test: Concentration of compound in rat lung after intravenous injection of 20 mg/kg benzyl-penicillin after 40 min; assay type: functional, organism-based; parameters: dose 20 mg/kg; procedure, shortened: as §3
Rattus norvegicus [35] = test: Concentration of compound in rat lung after intravenous injection of 20 mg/kg benzyl-penicillin after 5 min; assay type: functional, organism-based; parameters: dose 20 mg/kg; procedure, shortened: as §3
Rattus norvegicus [36] = test: Concentration of compound in rat lung after intravenous injection of 20 mg/kg benzyl-penicillin after 60 min; assay type: functional, organism-based; parameters: dose 20 mg/kg; procedure, shortened: as §3
[37] = Half-life for disappearance of compound from dog whole blood; assay type: ADME, organism-based, Canis lupus familiaris; procedure, shortened: as §1
[38] = Half-life for disappearance of compound from rat whole blood; assay type: ADME, organism-based; procedure, shortened: as §1
Canis familiaris = organism: Canis familiaris; test: Pseudo first-order rate constant (K) for disappearance of compound from dog whole blood; assay type: ADME, organism-based, Canis lupus familiaris; procedure, shortened: as §1
[39] = Pseudo first-order rate constant (K) for disappearance of compound from rat whole blood; assay type: ADME, tissue-based; procedure, shortened: as §2
[40] = Half-life for disappearance of compound from human whole blood; assay type: ADME, organism-based; procedure, shortened: as §1
[41] = Half-life for disappearance of compound from rabbit whole blood; assay type: ADME, organism-based, Oryctolagus cuniculus; procedure, shortened: as §1
Homo sapiens = organism: Homo sapiens; test: Pseudo first-order rate constant (K) for disappearance of compound from human whole blood; assay type: ADME, organism-based; procedure, shortened: as §1
Oryctolagus cuniculus [42] = organism: Oryctolagus cuniculus; test: Pseudo first-order rate constant (K) for disappearance of compound from rabbit whole blood; assay type: ADME, organism-based; procedure, shortened: as §2

C[n+]1cccc(C(=O)OCOC(=O)C2N3C(=O)C(NC(=O)Cc4ccccc4)C3SC2(C)C)c1.[I-] (stereo unspecified)
half-life [1]: 0.5 min
half-life [2]: 0.6 min
K (Oryctolagus cuniculus [3]): 1.366 min⁻¹
K (Rattus norvegicus [4]): 0.949 min⁻¹

CC1(C)S[C@@H]2[C@H](NC(=O)Cc3ccccc3)C(=O)N2[C@H]1C(=O)O
Concentration (Rattus norvegicus [5]): 33.6 µg/mL
Concentration (Rattus norvegicus [6]): 20.8 µg/mL
Concentration (Rattus norvegicus [7]): 120 µg/mL
Concentration (Rattus norvegicus [8]): 6.2 µg/mL
Concentration (Rattus norvegicus [9]): 88.5 µg/mL
Concentration (Rattus norvegicus [10]): 1.1 µg/mL
Concentration (Rattus norvegicus [11]): 27.6 µg/mL
Concentration (Rattus norvegicus [12]): 15.1 µg/mL
Concentration (Rattus norvegicus [13]): 17.7 µg/mL
Concentration (Rattus norvegicus [14]): 7.5 µg/mL
Concentration (Rattus norvegicus [15]): 38.9 µg/mL
Concentration (Rattus norvegicus [16]): 2.9 µg/mL
Concentration (Rattus norvegicus [17]): 30.7 µg/mL
Concentration (Rattus norvegicus [18]): 64.6 µg/mL
Concentration (Rattus norvegicus [19]): 8.5 µg/mL
Concentration (Rattus norvegicus [20]): 2.8 µg/mL
Concentration (Rattus norvegicus [21]): 25.2 µg/mL
Concentration (Rattus norvegicus [22]): 1.3 µg/mL
Concentration (Rattus norvegicus [23]): 22.8 µg/mL
Concentration (Rattus norvegicus [24]): 0.4 µg/mL
Concentration (Rattus norvegicus [25]): 2.7 µg/mL
Concentration (Rattus norvegicus [26]): 0.3 µg/mL
Concentration (Rattus norvegicus [27]): 1.3 µg/mL
Concentration (Rattus norvegicus [28]): 0.9 µg/mL
Concentration (Rattus norvegicus [29]): 0.7 µg/mL
Concentration (Rattus norvegicus [30]): 52.5 µg/mL
Concentration (Rattus norvegicus [31]): 9.5 µg/mL
Concentration (Rattus norvegicus [32]): 2.3 µg/mL
Concentration (Rattus norvegicus [33]): 30.3 µg/mL
Concentration (Rattus norvegicus [34]): 1.4 µg/mL
Concentration (Rattus norvegicus [35]): 22.4 µg/mL
Concentration (Rattus norvegicus [36]): 0.7 µg/mL

CN1C=c2ccccc2=C(C(=O)NCCOC(=O)C2N3C(=O)C(NC(=O)Cc4ccccc4)C3SC2(C)C)C1 (stereo unspecified)
half-life [37]: 11.4 min
half-life [2]: 28.3 min
half-life [38]: 0.6 min
K (Canis familiaris): 0.062 min⁻¹
K (Rattus norvegicus [4]): 0.025 min⁻¹
K [39]: 1.083 min⁻¹
Concentration (Rattus norvegicus [18]): 6.6 µg/mL
Concentration (Rattus norvegicus [19]): 1.2 µg/mL
Concentration (Rattus norvegicus [20]): 0.2 µg/mL
Concentration (Rattus norvegicus [21]): 3 µg/mL
Concentration (Rattus norvegicus [23]): 2.5 µg/mL
Concentration (Rattus norvegicus [25]): 0.2 µg/mL
Concentration (Rattus norvegicus [27]): 0.2 µg/mL

C[n+]1cccc(C(=O)NCCOC(=O)C2N3C(=O)C(NC(=O)Cc4ccccc4)C3SC2(C)C)c1.[I-] (stereo unspecified)
half-life [37]: 14.5 min
half-life [40]: 9.1 min
half-life [1]: 23.4 min
half-life [41]: 3 min
half-life [2]: 92.1 min
half-life [38]: 1.9 min
K (Canis familiaris): 0.048 min⁻¹
K (Homo sapiens): 0.078 min⁻¹
K (Oryctolagus cuniculus [3]): 0.03 min⁻¹
K (Oryctolagus cuniculus [42]): 0.23 min⁻¹
K (Rattus norvegicus [4]): 0.008 min⁻¹
K [39]: 0.362 min⁻¹
